Data from ChEMBL document CHEMBL1833921, “Synthesis and biological evaluation of phenstatin metabolites” (Bioorg Med Chem, 2011).

System: DU-145
Experiment: Cytotoxicity against human DU145 cells after 48 hrs by sulforhodamine B assay
Type: functional
Details: DU-145, 48 h
For `COc1ccc(C(=O)c2cc(OC)c(OC)c(OC)c2)c(OC)c1NC(C)=O`, the GI50 was 0.292 µM. `COc1ccc(C(=O)c2cc(OC)c(OC)c(OC)c2)c(N)c1` gave a GI50 of 0.036 µM. `COc1ccc(C(=O)c2cc(OC)c(OC)c(OC)c2)c(O)c1O` [HYDROXYPHENSTATIN] gave a GI50 of 0.144 µM. Molecule `COc1ccc(C(=O)c2cc(OC)c(OC)c(OC)c2)c(OC)c1N` has a GI50 of 0.0274 µM.

System: SF-295
Experiment: Cytotoxicity against human SF295 cells after 48 hrs by sulforhodamine B assay
Type: functional
Details: SF-295, 48 h
For `COc1ccc(C(=O)c2cc(OC)c(OC)c(OC)c2)c(OC)c1NC(C)=O`, the GI50 was 0.293 µM. `COc1ccc(C(=O)c2cc(OC)c(OC)c(OC)c2)c(O)c1O` [HYDROXYPHENSTATIN] showed a GI50 of 0.12 µM. For `COc1ccc(C(=O)c2cc(OC)c(OC)c(OC)c2)c(OC)c1N`, the GI50 was 0.0199 µM.

System: HL-60
Experiment: Cytotoxicity against human HL60 cells after 48 hrs by sulforhodamine B assay
Type: functional
Details: HL-60, 48 h
With `COc1ccc(C(=O)c2cc(OC)c(OC)c(OC)c2)c(OC)c1NC(C)=O` the GI50 was 3.53 µM. For `COc1ccc(C(=O)c2cc(OC)c(OC)c(OC)c2)cc1N`, the GI50 was 0.03 µM. With `COc1ccc(C(=O)c2cc(OC)c(OC)c(OC)c2)c(OC)c1N` the GI50 was 0.0331 µM.

System: A549
Experiment: Cytotoxicity against human A549 cells after 48 hrs by sulforhodamine B assay
Type: functional
Details: A549, 48 h
`COc1ccc(C(=O)c2cc(OC)c(OC)c(OC)c2)c(OC)c1NC(C)=O` gave a GI50 of 4.62 µM. `COc1ccc(C(=O)c2cc(OC)c(OC)c(OC)c2)cc1N` gave a GI50 of 0.057 µM. With `COc1ccc(C(=O)c2cc(OC)c(OC)c(OC)c2)c(OC)c1N` the GI50 was 0.039 µM.

System: OVCAR-3
Experiment: Cytotoxicity against human OVCAR3 cells after 48 hrs by sulforhodamine B assay
Type: functional
Details: OVCAR-3, 48 h
For `COc1ccc(C(=O)c2cc(OC)c(OC)c(OC)c2)c(OC)c1NC(C)=O`, the GI50 was 3.3 µM. For `COc1ccc(C(=O)c2cc(OC)c(OC)c(OC)c2)c(OC)c1N`, the GI50 was 0.0202 µM.

System: A498
Experiment: Cytotoxicity against human A498 cells after 48 hrs by sulforhodamine B assay
Type: functional
Details: A498, 48 h
`COc1ccc(C(=O)c2cc(OC)c(OC)c(OC)c2)c(OC)c1NC(C)=O` gave a GI50 of 0.0855 µM. `COc1ccc(C(=O)c2cc(OC)c(OC)c(OC)c2)c(OC)c1N` gave a GI50 of 0.0221 µM.

System: MDA-MB-435
Experiment: Cytotoxicity against human MDA-MB-435 cells after 48 hrs by sulforhodamine B assay
Type: functional
Details: MDA-MB-435, 48 h
Molecule `COc1ccc(C(=O)c2cc(OC)c(OC)c(OC)c2)c(OC)c1N` has a GI50 of under 10 µM.

System: MCF7
Experiment: Cytotoxicity against human MCF7 cells after 48 hrs by sulforhodamine B assay
Type: functional
Details: MCF7, 48 h
Molecule `COc1ccc(C(=O)c2cc(OC)c(OC)c(OC)c2)c(OC)c1NC(C)=O` has a GI50 of 9.6 µM. For `COc1ccc(C(=O)c2cc(OC)c(OC)c(OC)c2)c(N)c1`, the GI50 was 0.023 µM. In the case of `COc1ccc(C(=O)c2cc(OC)c(OC)c(OC)c2)c(OC)c1N`, the GI50 is reported as 0.0106 µM.

System: not listed separately
Experiment: Inhibition of bovine brain tubulin polymerization after 30 mins by turbidimetry analysis
Set-up: species or system Bos taurus
Details: not given
How it was run: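 Lyophilized bovine brain tubulin (97%) reconstituted to 5 mg/mL in 80 mM PIPES pH 6.9, 2 mM MgCl₂, 0.5 mM EGTA, 1.0 mM GTP and 5% glycerol. Compound in DMSO was added to this solution in a quartz cuvette at 0 °C. Assembly was followed as the rise in absorbance at 340 nm at 37 °C. IC₅₀ is the molar concentration halving the extent of assembly after 30 min.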
`COc1ccc(C(=O)c2cc(OC)c(OC)c(OC)c2)c(OC)c1NC(C)=O` showed an IC50 of over 50 µM. With `COc1ccc(C(=O)c2cc(OC)c(OC)c(OC)c2)cc1N` the IC50 was 1.5 µM. Work on `COc1ccc(C(=O)c2cc(OC)c(OC)c(OC)c2)c(N)c1` yielded an IC50 of 0.4 µM. In the case of `COc1ccc(C(=O)c2cc(OC)c(OC)c(OC)c2)c(O)c1O` [HYDROXYPHENSTATIN], the IC50 is reported as 0.8 µM. For `COc1ccc(C(=O)c2cc(OC)c(OC)c(OC)c2)c(OC)c1N`, the IC50 was 10 µM.

System: HT-29
Experiment: Cytotoxicity against human HT29 cells after 48 hrs by sulforhodamine B assay
Type: functional
Details: HT-29, 48 h
In the case of `COc1ccc(C(=O)c2cc(OC)c(OC)c(OC)c2)c(OC)c1NC(C)=O`, the GI50 is reported as 4.33 µM. `COc1ccc(C(=O)c2cc(OC)c(OC)c(OC)c2)cc1N` gave a GI50 of 0.033 µM. Molecule `COc1ccc(C(=O)c2cc(OC)c(OC)c(OC)c2)c(N)c1` has a GI50 of 0.042 µM. With `COc1ccc(C(=O)c2cc(OC)c(OC)c(OC)c2)c(OC)c1N` the GI50 was 0.0323 µM.
